Drawing on ChEMBL document CHEMBL1800036, “A novel HDAC inhibitor with a hydroxy-pyrimidine scaffold” (Bioorg Med Chem Lett, 2011), this text covers IC50 for 13 compounds.

Assay [1] addresses Histone deacetylase 5 (Homo sapiens, UniProt Q9UQL6). Kind of assay: Inhibition of recombinant HDAC5 assessed as inhibition of fluorogenic aminocoumarin release from substrate by trypsin-coupled biochemical assay. In outline:
(§1)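 Trypsin-coupled fluorogenic assay. Substrate is an acetylated lysine tripeptide amide-linked to aminocoumarin (AMC). HDAC deacetylation allows trypsin to release AMC, and the fluorescence increase is read. Compound was tested at various concentrations and normalized to a DMSO control. IC50 was derived by non-linear regression fit.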

The target in assay [2] is T1, Histone deacetylase 7 (Homo sapiens, UniProt Q8WUI4).
T1 sequence (Q8WUI4 whole entry): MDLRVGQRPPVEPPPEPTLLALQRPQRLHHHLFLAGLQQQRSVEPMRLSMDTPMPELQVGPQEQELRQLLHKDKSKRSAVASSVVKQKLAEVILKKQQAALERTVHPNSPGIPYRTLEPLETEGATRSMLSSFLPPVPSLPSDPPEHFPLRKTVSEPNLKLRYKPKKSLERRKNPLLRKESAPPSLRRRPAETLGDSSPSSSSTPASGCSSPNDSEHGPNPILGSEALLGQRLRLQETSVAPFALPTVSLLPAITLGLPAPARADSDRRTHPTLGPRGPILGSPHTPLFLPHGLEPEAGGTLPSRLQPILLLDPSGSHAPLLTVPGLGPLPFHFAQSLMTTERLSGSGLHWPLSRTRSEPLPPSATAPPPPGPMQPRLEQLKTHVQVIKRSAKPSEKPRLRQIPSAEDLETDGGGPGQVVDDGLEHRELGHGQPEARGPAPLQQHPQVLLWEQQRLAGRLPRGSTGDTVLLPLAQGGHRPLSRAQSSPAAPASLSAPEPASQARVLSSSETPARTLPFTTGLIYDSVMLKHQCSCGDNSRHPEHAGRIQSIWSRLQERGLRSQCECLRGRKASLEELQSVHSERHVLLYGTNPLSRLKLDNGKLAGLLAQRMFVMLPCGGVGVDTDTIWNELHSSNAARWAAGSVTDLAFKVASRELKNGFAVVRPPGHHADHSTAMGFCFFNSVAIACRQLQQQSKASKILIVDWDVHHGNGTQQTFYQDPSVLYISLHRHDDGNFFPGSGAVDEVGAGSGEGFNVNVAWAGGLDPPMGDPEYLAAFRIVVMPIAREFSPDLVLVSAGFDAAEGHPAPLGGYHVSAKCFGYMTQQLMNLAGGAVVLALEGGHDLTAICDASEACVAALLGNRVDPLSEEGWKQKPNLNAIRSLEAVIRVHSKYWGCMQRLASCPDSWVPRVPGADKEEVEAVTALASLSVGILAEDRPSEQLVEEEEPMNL
Kind of assay: Inhibition of recombinant HDAC7 assessed as inhibition of fluorogenic aminocoumarin release from substrate by trypsin-coupled biochemical assay.

The target in assay [3] is Histone deacetylase 3 (Homo sapiens, UniProt O15379). Kind of assay: Inhibition of recombinant HDAC3 assessed as inhibition of fluorogenic aminocoumarin release from substrate by trypsin-coupled biochemical assay. The method in brief:
as §1

Assay [4] deals with Histone deacetylase 2 (Homo sapiens, UniProt Q92769). The experiment in a line: Inhibition of recombinant HDAC2 assessed as inhibition of fluorogenic aminocoumarin release from substrate by trypsin-coupled biochemical assay.
Chain of Histone deacetylase 2 (Q92769 whole entry): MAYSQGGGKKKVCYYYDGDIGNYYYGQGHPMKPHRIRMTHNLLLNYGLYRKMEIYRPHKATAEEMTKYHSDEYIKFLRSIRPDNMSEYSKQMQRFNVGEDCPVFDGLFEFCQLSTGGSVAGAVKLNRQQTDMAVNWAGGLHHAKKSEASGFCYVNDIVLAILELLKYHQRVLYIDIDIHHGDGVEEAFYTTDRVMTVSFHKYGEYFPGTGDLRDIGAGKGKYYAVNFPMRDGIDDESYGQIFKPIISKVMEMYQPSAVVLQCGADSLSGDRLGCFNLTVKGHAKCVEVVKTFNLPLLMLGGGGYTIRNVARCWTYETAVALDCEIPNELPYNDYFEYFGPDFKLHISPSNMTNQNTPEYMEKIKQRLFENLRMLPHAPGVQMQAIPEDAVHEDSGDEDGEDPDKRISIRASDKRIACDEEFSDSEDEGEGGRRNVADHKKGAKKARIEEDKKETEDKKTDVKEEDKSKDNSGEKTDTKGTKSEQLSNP
The target of assay [5] is T2, Histone deacetylase 8 (Homo sapiens, UniProt Q9BY41).
T2 sequence (Q9BY41 whole entry): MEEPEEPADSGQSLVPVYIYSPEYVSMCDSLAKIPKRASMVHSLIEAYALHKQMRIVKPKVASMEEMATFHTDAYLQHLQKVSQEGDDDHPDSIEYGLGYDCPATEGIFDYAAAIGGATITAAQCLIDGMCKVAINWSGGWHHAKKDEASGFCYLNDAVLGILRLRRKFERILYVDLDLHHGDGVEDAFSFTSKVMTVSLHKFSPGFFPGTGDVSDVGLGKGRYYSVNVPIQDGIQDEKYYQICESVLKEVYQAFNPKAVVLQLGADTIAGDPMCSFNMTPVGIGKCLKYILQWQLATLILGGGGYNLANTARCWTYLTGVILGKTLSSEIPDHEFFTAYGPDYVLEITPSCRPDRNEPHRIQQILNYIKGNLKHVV
The experiment in a line: Inhibition of recombinant HDAC8 assessed as inhibition of fluorogenic aminocoumarin release from substrate by trypsin-coupled biochemical assay. In outline: as §1

The target of assay [6] is Histone deacetylase 4 (Homo sapiens, UniProt P56524). Kind of assay: Inhibition of recombinant HDAC4 assessed as inhibition of fluorogenic aminocoumarin release from substrate by trypsin-coupled biochemical assay. The method in brief: as §1
Chain of Histone deacetylase 4 (P56524 whole entry): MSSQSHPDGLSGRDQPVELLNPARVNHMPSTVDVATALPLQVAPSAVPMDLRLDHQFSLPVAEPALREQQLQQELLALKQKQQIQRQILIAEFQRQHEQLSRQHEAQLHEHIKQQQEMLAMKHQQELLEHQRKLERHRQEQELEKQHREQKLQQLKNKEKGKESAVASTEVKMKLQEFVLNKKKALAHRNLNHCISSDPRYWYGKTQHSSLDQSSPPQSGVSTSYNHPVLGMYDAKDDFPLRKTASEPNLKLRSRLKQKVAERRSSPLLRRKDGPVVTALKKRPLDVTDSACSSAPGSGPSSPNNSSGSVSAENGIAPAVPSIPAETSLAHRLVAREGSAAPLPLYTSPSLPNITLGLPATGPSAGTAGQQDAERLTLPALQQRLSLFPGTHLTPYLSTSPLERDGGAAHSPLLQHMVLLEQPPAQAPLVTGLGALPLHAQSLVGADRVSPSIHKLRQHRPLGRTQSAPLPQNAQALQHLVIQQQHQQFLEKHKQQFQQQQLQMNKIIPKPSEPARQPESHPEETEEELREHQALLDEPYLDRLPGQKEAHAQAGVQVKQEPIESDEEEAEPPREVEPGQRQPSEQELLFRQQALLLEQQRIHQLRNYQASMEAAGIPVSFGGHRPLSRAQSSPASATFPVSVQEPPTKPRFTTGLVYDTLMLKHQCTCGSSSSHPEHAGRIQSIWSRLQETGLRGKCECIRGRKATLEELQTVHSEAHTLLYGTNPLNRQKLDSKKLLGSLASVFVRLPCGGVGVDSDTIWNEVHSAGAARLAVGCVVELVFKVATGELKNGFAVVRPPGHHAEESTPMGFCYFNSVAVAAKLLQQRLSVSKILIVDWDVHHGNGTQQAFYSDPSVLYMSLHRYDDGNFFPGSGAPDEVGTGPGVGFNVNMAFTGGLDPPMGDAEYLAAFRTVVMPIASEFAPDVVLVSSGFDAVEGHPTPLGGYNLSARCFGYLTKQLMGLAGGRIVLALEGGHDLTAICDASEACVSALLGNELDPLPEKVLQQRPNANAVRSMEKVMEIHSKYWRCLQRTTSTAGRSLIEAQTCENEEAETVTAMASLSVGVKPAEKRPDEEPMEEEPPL
Assay [7] addresses T3, Protein deacetylase HDAC6 (Homo sapiens, UniProt Q9UBN7).
T3 sequence (Q9UBN7 whole entry): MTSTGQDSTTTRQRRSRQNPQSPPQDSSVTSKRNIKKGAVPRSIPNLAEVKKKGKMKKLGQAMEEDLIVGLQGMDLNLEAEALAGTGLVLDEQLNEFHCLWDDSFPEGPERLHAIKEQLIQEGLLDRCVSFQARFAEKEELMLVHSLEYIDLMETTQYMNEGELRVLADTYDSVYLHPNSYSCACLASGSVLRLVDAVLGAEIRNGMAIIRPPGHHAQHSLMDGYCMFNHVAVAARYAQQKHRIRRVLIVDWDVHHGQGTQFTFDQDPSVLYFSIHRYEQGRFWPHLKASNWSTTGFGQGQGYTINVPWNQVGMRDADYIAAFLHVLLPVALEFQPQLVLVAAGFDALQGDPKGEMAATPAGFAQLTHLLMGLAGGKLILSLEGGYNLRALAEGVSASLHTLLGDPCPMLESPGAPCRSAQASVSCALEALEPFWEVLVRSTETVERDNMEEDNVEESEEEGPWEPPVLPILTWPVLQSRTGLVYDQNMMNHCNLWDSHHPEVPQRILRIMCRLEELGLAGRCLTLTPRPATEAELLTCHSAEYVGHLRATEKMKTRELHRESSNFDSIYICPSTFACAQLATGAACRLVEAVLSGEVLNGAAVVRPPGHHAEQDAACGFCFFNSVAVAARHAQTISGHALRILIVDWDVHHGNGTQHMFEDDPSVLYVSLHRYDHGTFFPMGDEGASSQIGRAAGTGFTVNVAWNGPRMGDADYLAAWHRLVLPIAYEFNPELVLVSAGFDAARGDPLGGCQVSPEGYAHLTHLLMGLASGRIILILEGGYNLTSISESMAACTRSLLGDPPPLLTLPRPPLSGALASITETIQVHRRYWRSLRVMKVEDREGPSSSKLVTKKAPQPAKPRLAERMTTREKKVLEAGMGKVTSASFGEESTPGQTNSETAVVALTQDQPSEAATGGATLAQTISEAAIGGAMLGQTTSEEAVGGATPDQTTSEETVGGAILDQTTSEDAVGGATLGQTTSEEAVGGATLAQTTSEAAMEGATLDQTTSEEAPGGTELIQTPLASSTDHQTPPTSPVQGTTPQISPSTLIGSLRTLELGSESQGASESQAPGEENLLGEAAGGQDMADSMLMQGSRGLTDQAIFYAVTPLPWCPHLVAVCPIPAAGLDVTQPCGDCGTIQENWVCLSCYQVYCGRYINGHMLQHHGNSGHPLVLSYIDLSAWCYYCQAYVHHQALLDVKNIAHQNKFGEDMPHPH
Kind of assay: Inhibition of recombinant HDAC6 assessed as inhibition of fluorogenic aminocoumarin release from substrate by trypsin-coupled biochemical assay. In outline: as §1

The target of assay [8] is Histone deacetylase 1 (Homo sapiens, UniProt Q13547). Kind of assay: Inhibition of recombinant HDAC1 assessed as inhibition of fluorogenic aminocoumarin release from substrate by trypsin-coupled biochemical assay. The method in brief: as §1
Chain of Histone deacetylase 1 (Q13547 whole entry): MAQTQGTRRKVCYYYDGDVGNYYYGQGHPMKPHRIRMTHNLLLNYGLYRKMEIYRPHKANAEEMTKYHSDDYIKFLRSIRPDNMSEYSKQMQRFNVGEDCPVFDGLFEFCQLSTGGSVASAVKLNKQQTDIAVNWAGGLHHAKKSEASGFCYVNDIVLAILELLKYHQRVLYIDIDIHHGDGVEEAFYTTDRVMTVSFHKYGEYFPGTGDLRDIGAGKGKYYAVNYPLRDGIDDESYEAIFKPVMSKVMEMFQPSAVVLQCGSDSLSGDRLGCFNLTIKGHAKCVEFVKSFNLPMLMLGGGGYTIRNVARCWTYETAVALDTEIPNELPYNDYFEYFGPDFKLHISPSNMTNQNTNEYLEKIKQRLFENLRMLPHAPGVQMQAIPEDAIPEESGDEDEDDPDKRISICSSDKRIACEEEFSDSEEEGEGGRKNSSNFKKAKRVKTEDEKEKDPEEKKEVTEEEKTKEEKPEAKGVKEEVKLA
The target in assay [9] is Histone deacetylase 9 (Homo sapiens, UniProt Q9UKV0). The experiment in a line: Inhibition of recombinant HDAC9 assessed as inhibition of fluorogenic aminocoumarin release from substrate by trypsin-coupled biochemical assay. In outline:
as §1

Chain of Histone deacetylase 5 (Q9UQL6 whole entry): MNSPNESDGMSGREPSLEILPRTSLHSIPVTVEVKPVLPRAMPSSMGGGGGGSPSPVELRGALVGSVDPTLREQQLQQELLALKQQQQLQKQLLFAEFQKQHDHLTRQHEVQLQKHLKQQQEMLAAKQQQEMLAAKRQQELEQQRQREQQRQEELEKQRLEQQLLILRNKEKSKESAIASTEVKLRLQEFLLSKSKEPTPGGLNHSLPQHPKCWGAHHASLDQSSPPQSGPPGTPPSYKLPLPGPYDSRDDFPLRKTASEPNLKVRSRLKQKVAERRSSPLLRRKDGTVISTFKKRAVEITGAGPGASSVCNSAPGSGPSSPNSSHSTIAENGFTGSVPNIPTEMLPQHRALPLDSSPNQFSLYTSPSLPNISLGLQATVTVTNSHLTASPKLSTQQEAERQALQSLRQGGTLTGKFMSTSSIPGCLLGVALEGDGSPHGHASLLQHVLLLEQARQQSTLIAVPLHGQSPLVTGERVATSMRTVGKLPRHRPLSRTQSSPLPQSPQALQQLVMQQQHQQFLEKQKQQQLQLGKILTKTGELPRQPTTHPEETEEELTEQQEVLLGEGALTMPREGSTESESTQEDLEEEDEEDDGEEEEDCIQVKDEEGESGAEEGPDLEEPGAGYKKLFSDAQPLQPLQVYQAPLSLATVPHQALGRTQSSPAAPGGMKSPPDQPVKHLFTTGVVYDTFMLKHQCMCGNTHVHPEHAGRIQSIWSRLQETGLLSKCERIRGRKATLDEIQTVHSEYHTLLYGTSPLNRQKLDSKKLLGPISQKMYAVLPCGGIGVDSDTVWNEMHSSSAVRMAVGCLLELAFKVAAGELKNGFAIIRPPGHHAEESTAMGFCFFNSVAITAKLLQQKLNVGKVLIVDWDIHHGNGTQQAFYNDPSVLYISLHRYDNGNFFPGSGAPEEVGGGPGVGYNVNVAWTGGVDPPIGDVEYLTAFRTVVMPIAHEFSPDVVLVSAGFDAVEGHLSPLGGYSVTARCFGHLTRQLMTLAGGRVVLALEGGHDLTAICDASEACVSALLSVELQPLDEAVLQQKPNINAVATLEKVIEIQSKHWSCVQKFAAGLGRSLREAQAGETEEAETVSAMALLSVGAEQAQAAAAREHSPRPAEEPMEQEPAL
Chain of Histone deacetylase 3 (O15379 whole entry): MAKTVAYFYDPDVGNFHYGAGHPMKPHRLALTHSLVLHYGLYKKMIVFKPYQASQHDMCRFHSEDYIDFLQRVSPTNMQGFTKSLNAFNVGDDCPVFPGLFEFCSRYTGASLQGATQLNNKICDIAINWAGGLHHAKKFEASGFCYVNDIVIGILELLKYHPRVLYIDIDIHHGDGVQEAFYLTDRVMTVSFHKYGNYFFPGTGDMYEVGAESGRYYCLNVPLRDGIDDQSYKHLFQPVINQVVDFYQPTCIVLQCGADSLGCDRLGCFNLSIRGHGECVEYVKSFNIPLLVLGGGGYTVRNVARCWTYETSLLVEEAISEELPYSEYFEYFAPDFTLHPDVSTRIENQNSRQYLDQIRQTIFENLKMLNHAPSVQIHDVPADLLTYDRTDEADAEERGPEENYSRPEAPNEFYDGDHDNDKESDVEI
Chain of Histone deacetylase 9 (Q9UKV0 whole entry): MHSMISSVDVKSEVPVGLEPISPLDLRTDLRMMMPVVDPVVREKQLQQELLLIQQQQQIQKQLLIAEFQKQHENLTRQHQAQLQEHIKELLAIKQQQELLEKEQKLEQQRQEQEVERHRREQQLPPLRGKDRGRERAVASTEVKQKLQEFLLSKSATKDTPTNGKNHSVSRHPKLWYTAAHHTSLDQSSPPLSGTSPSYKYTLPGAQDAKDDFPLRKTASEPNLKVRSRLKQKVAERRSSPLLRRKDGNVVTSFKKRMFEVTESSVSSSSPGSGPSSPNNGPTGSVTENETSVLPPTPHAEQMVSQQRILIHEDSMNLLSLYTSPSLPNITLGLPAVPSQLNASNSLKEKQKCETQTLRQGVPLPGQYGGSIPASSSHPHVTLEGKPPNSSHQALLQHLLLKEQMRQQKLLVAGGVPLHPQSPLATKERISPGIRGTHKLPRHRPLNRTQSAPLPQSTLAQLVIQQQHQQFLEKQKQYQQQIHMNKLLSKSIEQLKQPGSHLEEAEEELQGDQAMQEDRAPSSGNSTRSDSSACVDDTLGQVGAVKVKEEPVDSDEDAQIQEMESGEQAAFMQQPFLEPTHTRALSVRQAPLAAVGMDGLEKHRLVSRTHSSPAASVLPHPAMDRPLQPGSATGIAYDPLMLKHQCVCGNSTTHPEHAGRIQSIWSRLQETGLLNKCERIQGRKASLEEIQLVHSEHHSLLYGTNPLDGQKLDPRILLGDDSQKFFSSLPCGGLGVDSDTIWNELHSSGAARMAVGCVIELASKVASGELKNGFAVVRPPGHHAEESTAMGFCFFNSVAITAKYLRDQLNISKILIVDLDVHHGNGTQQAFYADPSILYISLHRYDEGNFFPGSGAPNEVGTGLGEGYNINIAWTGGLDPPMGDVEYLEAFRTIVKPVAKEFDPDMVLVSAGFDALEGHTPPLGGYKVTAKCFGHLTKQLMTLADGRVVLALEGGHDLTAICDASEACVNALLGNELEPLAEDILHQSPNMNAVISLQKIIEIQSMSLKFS

For `CC(=O)Nc1ccc(CSc2nc(C)cc(O)n2)cc1`, the IC50 in assay [1], in assay [2], in assay [3], in assay [4], in assay [5] and in assay [6] was more than 100 µM in each case. Also, the IC50 in [7], in [8] and in assay [9] was more than 100 µM throughout.

As to `Cc1cc(O)nc(SCC(=O)c2ccc(O)c(O)c2)n1`, the IC50 in assay [1], in assay [2], in assay [3], in assay [4], in assay [5] and in assay [6] was more than 100 µM in each case. In addition, the IC50 in [7] is 16.7 µM; in [8], more than 100 µM; in [9], more than 100 µM.

On to `CC(=O)Nc1ccc(C(=O)CSc2nc(C)cc(C)n2)cc1`, for which the concentration for half-maximal inhibition (IC50) in [1], in assay [2], in assay [3], in assay [4], in assay [5] and in assay [6] was more than 100 µM in each case. Also, the IC50 in [7], in [8] and in assay [9] was more than 100 µM in each case.

With `Cc1cc(=O)[nH]c(SCC(=O)NCCCCc2ccccc2)n1`, the half-inhibitory concentration (IC50) in [1], in [2], in assay [3], in [4], in assay [5] and in assay [6] was more than 100 µM throughout. The IC50 in assay [7], in assay [8] and in [9] was more than 100 µM throughout.

For the compound `COC(=O)CSc1nc(C)cc(=O)[nH]1`, the IC50 in assay [1], in [2], in [3], in assay [4], in assay [5] and in [6] was more than 100 µM each time. In addition, the IC50 in [7], in assay [8] and in [9] was more than 100 µM each time.

Consider `Cc1cc(O)nc(SCC(=O)NCCc2ccccc2)n1`, for which the IC50 in assay [1], in assay [2], in assay [3], in [4], in [5] and in assay [6] was more than 100 µM in each case. Moreover, the 50% inhibitory concentration (IC50) in assay [7], in assay [8] and in assay [9] was more than 100 µM in each case.

As to `CC(=O)Nc1ccc(C(=O)CSc2cccc(O)c2)cc1`, the IC50 in assay [1], in assay [2], in assay [3], in [4], in [5] and in [6] was more than 100 µM each time. Moreover, the IC50 in [7], in assay [8] and in assay [9] was more than 100 µM in each case.

With `CC(=O)Nc1ccc(C(=O)COc2nc(C)cc(O)n2)cc1`, the IC50 in assay [1] is 16.7 µM; in assay [3], more than 100 µM; in assay [4], more than 100 µM; in assay [5] it was more than 100 µM; in [6] it was 54.2 µM; in [7], 88 µM. The IC50 in assay [8] is more than 100 µM; in [9], 11.7 µM.

With `Cc1cc(O)nc(SCC(=O)c2ccc(Cl)cc2)n1`, the IC50 in assay [1] was more than 100 µM; in [2] it was more than 100 µM; in assay [3] it was 86.4 µM; in [4], 67 µM; in [5], more than 100 µM; in assay [6], more than 100 µM. The IC50 was 12.9 µM in assay [7], 82.3 µM in assay [8] and more than 100 µM in [9].

As for `CCOC(=O)CC(=O)CSc1nc(C)cc(O)n1`, the IC50 in assay [1] was 48.6 µM; in [2], more than 100 µM; in assay [3], 40 µM; in assay [4], 69.3 µM; in assay [5] it was more than 100 µM; in assay [6], more than 100 µM. For the same compound, the half-inhibitory concentration (IC50) in assay [7] is 7.2 µM; in [8], 77.2 µM; in [9], more than 100 µM.

With `Cc1cc(=O)[nH]c(SCC(=O)c2ccc(NC(=O)c3ccccc3)cc2)n1`, the IC50 in [1], in assay [2], in assay [3], in assay [4], in [5] and in assay [6] was more than 100 µM each time. Moreover, the IC50 was 10.8 µM in assay [7], more than 100 µM in assay [8] and more than 100 µM in assay [9].

Take `CC(=O)Nc1ccc(C(O)CSc2nc(C)cc(O)n2)cc1` (stereo unspecified): the IC50 in assay [1], in [2], in assay [3], in assay [4], in assay [5] and in assay [6] was more than 100 µM throughout. For the same compound, the half-maximal inhibitory concentration (IC50) in [7], in assay [8] and in [9] was more than 100 µM throughout.

Regarding `Cc1cc(=O)[nH]c(SCC(=O)c2ccc(O)cc2)n1`, the IC50 in [1], in assay [2], in assay [3], in [4], in [5] and in assay [6] was more than 100 µM throughout. Further, the concentration for half-maximal inhibition (IC50) in assay [7] is 40.1 µM; in assay [8] it was more than 100 µM; in assay [9], more than 100 µM.

For orientation: IC50 means the midpoint of a concentration-inhibition curve.
